Ratio data for 22 molecules are collected here from ChEMBL document CHEMBL4368943 (J Med Chem, 2019).

SMILES strings stand for the structures.

What all share (format): cell-based
Assay [1] concerns the target T1, von Hippel-Lindau disease tumor suppressor/Estrogen receptor/Cullin-2 (Homo sapiens, UniProt P03372+P40337+Q13617). The assay can be described thus: Protac activity against VHL/cullin2/ERalpha in human MCF7 cells assessed as ERalpha degradation by measuring ER protein/GADPH ratio at 100 nM after 4 hrs by Western blot analysis relative to control. The method, boiled down: (§1)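 MCF-7 cells (DMEM, 10% FBS, passages 3−8) exposed 4 h. Lysed in RIPA with protease inhibitors; equal protein on 10% SDS-PAGE, PVDF, anti-ERα blot. Membranes stripped and reprobed for GAPDH. ERα/GAPDH ratio normalized to DMSO = 100; DC50 from densitometry of the dose series.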

Assay [2] deals with T1, von Hippel-Lindau disease tumor suppressor/Estrogen receptor/Cullin-2. The assay can be described thus: Protac activity against VHL/cullin2/ERalpha in human MCF7 cells assessed as ERalpha degradation by measuring ER protein/GADPH ratio at 10 nM after 4 hrs by Western blot analysis relative to control. The method, boiled down:
as §1

The target is the same in assay [3]. Kind of assay: Protac activity against VHL/cullin2/ERalpha in human MCF7 cells assessed as ERalpha degradation by measuring ER protein/GADPH ratio at 1 nM after 4 hrs by Western blot analysis relative to control. The method, boiled down:
as §1

T1 sequence (P03372 whole entry, looked up): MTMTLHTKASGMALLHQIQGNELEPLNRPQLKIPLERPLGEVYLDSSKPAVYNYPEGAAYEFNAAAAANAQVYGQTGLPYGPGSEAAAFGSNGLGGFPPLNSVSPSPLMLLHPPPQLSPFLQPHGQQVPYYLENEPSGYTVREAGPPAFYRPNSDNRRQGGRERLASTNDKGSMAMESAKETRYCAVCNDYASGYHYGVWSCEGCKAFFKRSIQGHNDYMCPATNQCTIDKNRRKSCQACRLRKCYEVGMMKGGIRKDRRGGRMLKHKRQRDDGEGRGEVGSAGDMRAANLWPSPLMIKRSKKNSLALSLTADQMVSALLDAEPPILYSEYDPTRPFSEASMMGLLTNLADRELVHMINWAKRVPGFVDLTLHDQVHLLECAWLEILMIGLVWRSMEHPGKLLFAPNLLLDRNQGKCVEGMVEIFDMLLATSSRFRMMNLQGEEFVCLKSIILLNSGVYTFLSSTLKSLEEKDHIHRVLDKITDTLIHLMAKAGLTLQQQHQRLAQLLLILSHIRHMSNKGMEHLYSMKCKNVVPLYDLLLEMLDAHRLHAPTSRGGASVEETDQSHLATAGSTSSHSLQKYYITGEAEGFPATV
T1 sequence (P40337 whole entry, looked up): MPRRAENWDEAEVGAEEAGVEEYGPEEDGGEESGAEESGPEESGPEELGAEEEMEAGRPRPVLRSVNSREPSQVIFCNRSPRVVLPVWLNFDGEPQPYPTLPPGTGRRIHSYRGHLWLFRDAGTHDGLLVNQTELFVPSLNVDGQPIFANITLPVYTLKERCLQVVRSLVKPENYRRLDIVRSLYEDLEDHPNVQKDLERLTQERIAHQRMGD
T1 sequence (Q13617 whole entry, looked up): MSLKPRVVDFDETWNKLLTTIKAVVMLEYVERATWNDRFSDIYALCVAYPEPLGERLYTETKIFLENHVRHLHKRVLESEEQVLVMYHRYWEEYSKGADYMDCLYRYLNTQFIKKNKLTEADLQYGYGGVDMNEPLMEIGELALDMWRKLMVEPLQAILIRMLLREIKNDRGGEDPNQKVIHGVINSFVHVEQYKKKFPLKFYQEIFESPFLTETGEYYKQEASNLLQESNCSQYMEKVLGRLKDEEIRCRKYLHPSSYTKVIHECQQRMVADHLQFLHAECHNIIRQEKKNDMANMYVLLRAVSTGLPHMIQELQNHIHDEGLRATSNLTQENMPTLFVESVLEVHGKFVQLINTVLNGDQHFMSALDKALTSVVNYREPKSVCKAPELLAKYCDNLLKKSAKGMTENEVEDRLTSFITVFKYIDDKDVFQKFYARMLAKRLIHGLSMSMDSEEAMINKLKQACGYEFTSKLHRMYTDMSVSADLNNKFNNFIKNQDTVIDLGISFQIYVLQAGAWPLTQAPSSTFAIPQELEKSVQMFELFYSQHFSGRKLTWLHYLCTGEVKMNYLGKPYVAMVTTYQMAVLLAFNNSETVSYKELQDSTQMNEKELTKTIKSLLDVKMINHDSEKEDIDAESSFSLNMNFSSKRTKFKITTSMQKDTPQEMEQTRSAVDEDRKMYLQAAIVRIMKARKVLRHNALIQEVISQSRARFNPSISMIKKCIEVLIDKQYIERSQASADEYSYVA

For the molecule `CCN(CCC#Cc1cnn(CC(=O)N[C@H](C(=O)N2C[C@H](O)C[C@H]2C(=O)N[C@@H](C)c2ccc(-c3scnc3C)cc2)C(C)(C)C)c1)CCOc1ccc(C(=O)c2c(-c3ccc(O)cc3)sc3cc(O)ccc23)cc1`, the values for the Ratio in assay [1], in assay [2] and in assay [3] were 24, 45 and 139, respectively.
The corresponding values for `Cc1ncsc1-c1ccc([C@H](C)NC(=O)[C@@H]2C[C@@H](O)CN2C(=O)[C@@H](NC(=O)CCCCCCCN(CCOc2ccc(C(=O)c3c(-c4ccc(O)cc4)sc4cc(O)ccc34)cc2)C2CCC2)C(C)(C)C)cc1` are 0.1, 4 and 15.
Take `Cc1ncsc1-c1ccc([C@H](C)NC(=O)[C@@H]2C[C@@H](O)CN2C(=O)[C@@H](NC(=O)CCCCCCCN(CCOc2ccc(C(=O)c3c(-c4ccc(O)cc4)sc4cc(O)ccc34)cc2)C2CC2)C(C)(C)C)cc1`: the figures for the Ratio in assay [1], in assay [2] and in assay [3] were 0.1, 0.2 and 20, respectively.
For the molecule `C#Cc1ccc([C@H](C)NC(=O)[C@@H]2C[C@@H](O)CN2C(=O)[C@@H](NC(=O)CCCCCCCN(CC)CCOc2ccc(C(=O)c3c(-c4ccc(O)cc4)sc4cc(O)ccc34)cc2)C(C)(C)C)cc1`, the Ratio was found to be 8 in assay [1], 24 in assay [2] and 90 in assay [3].
As to `CCN(CCCCC(=O)N[C@H](C(=O)N1C[C@H](O)C[C@H]1C(=O)N[C@@H](C)c1ccc(-c2scnc2C)cc1)C(C)(C)C)CCOc1ccc(C(=O)c2c(-c3ccc(O)cc3)sc3cc(O)ccc23)cc1`, the Ratio in assay [1] was determined as 92; in assay [2], 129; in assay [3] it was 90.
The corresponding values for `CCN(CCCCCCCCC(=O)N[C@H](C(=O)N1C[C@H](O)C[C@H]1C(=O)N[C@@H](C)c1ccc(-c2scnc2C)cc1)C(C)(C)C)CCOc1ccc(C(=O)c2c(-c3ccc(O)cc3)sc3cc(O)ccc23)cc1` are 3, 7 and 23.
On to `Cc1ncsc1-c1ccc([C@H](C)NC(=O)[C@@H]2C[C@@H](O)CN2C(=O)[C@@H](NC(=O)CCCCCCCN(CCOc2ccc(C(=O)c3c(-c4ccc(O)cc4)sc4cc(O)ccc34)cc2)C2CCCC2)C(C)(C)C)cc1`, for which the Ratio in assay [1] was determined as 0.1; in assay [2] it was 0.3; in assay [3], 75.
In the case of `CCC(=C(c1ccc(O)cc1)c1ccc(OCCN(CC)CCCCCCCC(=O)N[C@H](C(=O)N2C[C@H](O)C[C@H]2C(=O)N[C@@H](C)c2ccc(-c3scnc3C)cc2)C(C)(C)C)cc1)c1ccccc1`, the Ratio in assay [1] was determined as 0.6; in assay [2], 24; in assay [3], 55.
For `CCN(CCOc1ccc(C(=O)c2c(-c3ccc(O)cc3)sc3cc(O)ccc23)cc1)CCN1CCN(CCCC(=O)N[C@H](C(=O)N2C[C@H](O)C[C@H]2C(=O)N[C@@H](C)c2ccc(-c3scnc3C)cc2)C(C)(C)C)CC1` the same measures were 24, 50 and 208.
Take `Cc1ncsc1-c1ccc([C@H](C)NC(=O)[C@@H]2C[C@@H](O)CN2C(=O)[C@@H](NC(=O)CCCCCCCN(CCOc2ccc(C(=O)c3c(-c4ccc(O)cc4)sc4cc(O)ccc34)cc2)CC2CCC2)C(C)(C)C)cc1`: the Ratio in assay [1] stood at 0.2; in assay [2], 1.3; in assay [3], 76.
For `Cc1ncsc1-c1ccc([C@H](C)NC(=O)[C@@H]2C[C@@H](O)CN2C(=O)[C@@H](NC(=O)CCCCCCCN(CCOc2ccc(C(=O)c3c(-c4ccc(O)cc4)sc4cc(O)ccc34)cc2)C2CCCCC2)C(C)(C)C)cc1` the same measures were 0.1, 0.6 and 68.
For `CCN(CCCCCCCC(=O)N[C@H](C(=O)N1C[C@H](O)C[C@H]1C(=O)N[C@@H](C)c1ccc(C#N)cc1)C(C)(C)C)CCOc1ccc(C(=O)c2c(-c3ccc(O)cc3)sc3cc(O)ccc23)cc1` the same measures were 80, 86 and 110.
In the case of `CCN(CCCC#Cc1cnn(CCC(=O)N[C@H](C(=O)N2C[C@H](O)C[C@H]2C(=O)N[C@@H](C)c2ccc(-c3scnc3C)cc2)C(C)(C)C)c1)CCOc1ccc(C(=O)c2c(-c3ccc(O)cc3)sc3cc(O)ccc23)cc1`, the Ratio in assay [1] was found to be 0.4; in assay [2] it was 0.5; in assay [3] it was 70.
For `CCN(CCCCCC(=O)N[C@H](C(=O)N1C[C@H](O)C[C@H]1C(=O)N[C@@H](C)c1ccc(-c2scnc2C)cc1)C(C)(C)C)CCOc1ccc(C(=O)c2c(-c3ccc(O)cc3)sc3cc(O)ccc23)cc1`, the Ratio came to 12 in assay [1], 66 in assay [2] and 26 in assay [3].
For `CCN(CCOc1ccc(C(=O)c2c(-c3ccc(O)cc3)sc3cc(O)ccc23)cc1)CCC1CCN(CCCC(=O)N[C@H](C(=O)N2C[C@H](O)C[C@H]2C(=O)N[C@@H](C)c2ccc(-c3scnc3C)cc2)C(C)(C)C)CC1` the same measures were 98, 91 and 227.
The corresponding values for `CCN(CCCC(=O)N[C@H](C(=O)N1C[C@H](O)C[C@H]1C(=O)N[C@@H](C)c1ccc(-c2scnc2C)cc1)C(C)(C)C)CCOc1ccc(C(=O)c2c(-c3ccc(O)cc3)sc3cc(O)ccc23)cc1` are 135, 139 and 63.
Regarding `CCN(CCCCCCCC(=O)N[C@H](C(=O)N1C[C@H](O)C[C@H]1C(=O)NCc1ccc(-c2scnc2C)cc1)C(C)(C)C)CCOc1ccc(C(=O)c2c(-c3ccc(O)cc3)sc3cc(O)ccc23)cc1`, the figures for the Ratio in assay [1], in assay [2] and in assay [3] were 62, 71 and 79, respectively.
For `CCN(CCCCCCCC(=O)N[C@H](C(=O)N1C[C@H](O)C[C@H]1C(=O)N[C@@H](C)c1ccc(C(C)C)cc1)C(C)(C)C)CCOc1ccc(C(=O)c2c(-c3ccc(O)cc3)sc3cc(O)ccc23)cc1` the same measures were 78, 109 and 138.
For the molecule `CCN(CCCCCCCC(=O)N[C@H](C(=O)N1C[C@H](O)C[C@H]1C(=O)N[C@@H](C)c1ccc(-c2scnc2C)cc1)C(C)(C)C)CCOc1ccc([C@@H]2c3ccc(O)cc3CC[C@@H]2c2ccccc2)cc1`, the Ratio in assay [1] stood at 0.3; in assay [2] it was 5; in assay [3], 74.
The corresponding values for `CCN(CCCCCCCC(=O)N[C@H](C(=O)N1C[C@H](O)C[C@H]1C(=O)N[C@@H](C)c1ccc(C(C)(C)C)cc1)C(C)(C)C)CCOc1ccc(C(=O)c2c(-c3ccc(O)cc3)sc3cc(O)ccc23)cc1` are 80, 112 and 136.
For `CCN(CCOCCOCCC(=O)N[C@H](C(=O)N1C[C@H](O)C[C@H]1C(=O)N[C@@H](C)c1ccc(-c2scnc2C)cc1)C(C)(C)C)CCOc1ccc(C(=O)c2c(-c3ccc(O)cc3)sc3cc(O)ccc23)cc1`, the figures for the Ratio in assay [1], in assay [2] and in assay [3] were 1.7, 2.4 and 183, respectively.
For `Cc1ncsc1-c1ccc([C@H](C)NC(=O)[C@@H]2C[C@@H](O)CN2C(=O)[C@@H](NC(=O)CCCCCCCN(CCOc2ccc(C(=O)c3c(-c4ccc(O)cc4)sc4cc(O)ccc34)cc2)C(C)C)C(C)(C)C)cc1` the same measures were 0.2, 0.5 and 28.
